Calls of active or inactive are those of the source. The rule behind the calls is not given here.

The subject of series [1] is Cortical neurone. Nature of the series: Cytotoxicity against Sprague-Dawley rat primary cortical neurons assessed as cell death at 100 uM after 24 hrs by MAP2 immunostaining. Type of series: cell-based. A digest of the protocol:
(§1)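 Neurons from 1-day-old pups were plated at 1 × 10^6 cells/well on poly-D-lysine in DMEM with 10% horse serum, 25 mM glucose, 10 mM HEPES, 2 mM glutamine and antibiotics. Day 3–4 cultures were treated 24 h (vehicle 0.1% DMSO), fixed in 4% paraformaldehyde, blocked (0.1% Triton X-100, 1% BSA), stained with MAP-2 1:50 overnight at 4 °C plus rhodamine secondary, and imaged by fluorescence microscopy (40X).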

Series [2] concerns Cortical neurone. Nature of the series: Cytotoxicity against Sprague-Dawley rat primary cortical neurons assessed as cell morphology at 100 uM after 24 hrs by MAP2 immunostaining. Type of series: cell-based. A digest of the protocol:
as §1

Series [3] relates to Cortical neurone. Nature of the series: Reduction of BACE1 expression in Sprague-Dawley rat primary cortical neurons after 24 hrs by immunoblot analysis. The class given is functional, cell-based. In short, it runs like this: (§2)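 Primary cortical neurons (1-day-old Sprague-Dawley pups, 3–4 day cultures) treated 24 h at 0–100 μM or 0–10 μM, with DMSO control. Lysed in RIPA, protein quantified by BCA, equal amounts run on 10% Tris–HCl gels, nitrocellulose transfer. BACE1 and ADAM10 antibodies each 1:1000 overnight at 4 °C, HRP secondary, chemiluminescence. Mature ADAM10 is the ~60 kDa band. Bands normalized to actin; mean ± S.D., n=3, Student's t-test.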
(A western blot detects proteins with antibodies after separation by electrophoresis.)

Series [4] has as its system Cortical neurone. Nature of the series: Induction of ADAM10 activation in Sprague-Dawley rat primary cortical neurons after 24 hrs by immunoblot analysis. Type of series: functional, cell-based. In short, it runs like this: as §2
Series [5] has as its system Cortical neurone. The series is described as follows: Induction of matured ADAM10 level in Sprague-Dawley rat primary cortical neurons after 24 hrs by immunoblot analysis. The class given is functional, cell-based. In short, it runs like this: as §2
Series [6] deals with Cortical neurone. The series is described as follows: Induction of IDE levels in Sprague-Dawley rat primary cortical neurons after 24 hrs by immunoblot analysis. Type of series: functional, cell-based. In short, it runs like this:
(§3)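 Cortical neurons from neonatal Sprague-Dawley rats treated 24 h at 0, 5, 20, 100 μM or 0, 1, 5, 10 μM, with DMSO control. Lysates were immunoblotted on 10% Tris–HCl gels with IDE or NEP antibody (1:1000, 4 °C overnight), nitrocellulose transfer, HRP detection. Intensities normalized to actin; mean ± S.D. of three independent experiments, Student's t-test.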

Series [7] has as its system Cortical neurone. The series is described as follows: Induction of IDE levels in Sprague-Dawley rat Alzheimer's disease model primary cortical neurons after 24 hrs by immunoblot analysis. The class given is functional, cell-based.
The subject of series [8] is ADAM10 (alpha-secretase) (Rattus norvegicus). Nature of the series: Increase in alpha-secretase activity in Sprague-Dawley rat primary cortical neurons assessed as increase in C83 level by immunoblot analysis. The following applies: Cerebral cortex neuron.
Series [9] has the same test system. The series is described as follows: Increase in alpha-secretase activity in Sprague-Dawley rat primary cortical neurons assessed as increase in sAPPalpha level by immunoblot analysis. The following applies: Cerebral cortex neuron.
Series [10] deals with Cortical neurone. The series is described as follows: Cytotoxicity against Sprague-Dawley rat primary cortical neurons assessed as cell morphology at 10 uM after 24 hrs by MAP2 immunostaining. Type of series: cell-based. A digest of the protocol:
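Cortical neurons from 1-day-old Sprague-Dawley pups, plated on poly-D-lysine at 1 × 10^6 cells/well in DMEM with 10% horse serum, used at 3–4 days in culture. Treated 24 h alongside DMSO control (0.01% or 0.1%). Fixed in 4% paraformaldehyde, blocked with Triton X-100/BSA, MAP-2 (1:50) overnight at 4 °C, rhodamine secondary, imaged by fluorescence microscopy at 40X.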

The subject of series [11] is Cortical neurone. Nature of the series: Induction of IDE levels in Sprague-Dawley rat primary cortical neurons at 5 to 100 uM after 24 hrs by immunoblot analysis. Type of series: functional, cell-based. To be noted: 1 to 10 uM, in the assay text read “1 to 10 uM” for “5 to 100 uM”. A digest of the protocol: as §3
Series [12] has as its system Cortical neurone. The series is described as follows: Induction of NEP levels in Sprague-Dawley rat primary cortical neurons at 5 uM after 24 hrs by immunoblot analysis. Type of series: functional, cell-based. A digest of the protocol:
as §3

With `CC1=C(C)C(=O)O[C@@H]([C@](C)(O)[C@H]2CC[C@H]3[C@@H]4[C@@H]5O[C@@H]5[C@@]5(O)CC=CC(=O)[C@]5(C)[C@H]4CC[C@]23C)C1` [WITHANOLIDE A], the Activity result in series [1] was “Non-toxic”; in [2], “Non-toxic”; in series [3], “Dose-dependent effect”; in series [4], “Dose-dependent effect”; in series [5] it was “Dose-dependent effect”; in series [6], “Dose-dependent effect”. The result in series [7], in [8] and in series [9] was Active.

For `C[C@H]1[C@H](C)CC[C@]2(C(=O)O)CC[C@]3(C)C(=CC[C@@H]4[C@@]5(C)C[C@@H](O)[C@H](O)[C@@](C)(CO)[C@@H]5CC[C@]43C)[C@H]12` [ASIATIC ACID], the Activity entry in series [10] was “Non-toxic”; in series [3], “Dose-dependent effect”; in series [4], “Dose-dependent effect”; in series [5], “Dose-dependent effect”. In addition, the result in series [11] was inactive. For the same compound, the result in [12] was Active.

(Values after ChEMBL document CHEMBL1177742, “Withanolide A and asiatic acid modulate multiple targets associated with amyloid-beta precursor protein processing and amyloid-beta protein clearance” (J Nat Prod, 2010).)
